# High-throughput results from PubChem BioAssay.
# Rows were chosen to be rich in hits. Some 2% of all compounds tested hit in one or more screens of this group.
# PKA-R2B act: activators of human PKA-R2B complex. 0.079% of 340,000 active. PKA-R2B holoenzyme dissociation, Cy5-IP20 fluorescence polarization; R2B truncated from residue 108, S112A mutant; 0% DMSO only, 100% 113 µM cGMP. P22694+P31323. activation, % at 11.4 µM;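 active means activation above a cutoff set at the mean over all compounds plus 3 SD, cut at about 18% in these data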;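 further: higher means more holoenzyme dissociation and a rise in polarization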
# dFosB act: mouse delta FosB homodimer activation. P13346. purified delta FosB, TAMRA-CDK5 oligo fluorescence polarization; percent of positive-control signal above neutral wells. activation, % at 25 µM. 0.99% of 340,000 active;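 active means mean activation above about 17%, with every replicate also reaching it, limit read from the data, passing the limit was not always enough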
# Target sequence (P13346 whole entry, looked up): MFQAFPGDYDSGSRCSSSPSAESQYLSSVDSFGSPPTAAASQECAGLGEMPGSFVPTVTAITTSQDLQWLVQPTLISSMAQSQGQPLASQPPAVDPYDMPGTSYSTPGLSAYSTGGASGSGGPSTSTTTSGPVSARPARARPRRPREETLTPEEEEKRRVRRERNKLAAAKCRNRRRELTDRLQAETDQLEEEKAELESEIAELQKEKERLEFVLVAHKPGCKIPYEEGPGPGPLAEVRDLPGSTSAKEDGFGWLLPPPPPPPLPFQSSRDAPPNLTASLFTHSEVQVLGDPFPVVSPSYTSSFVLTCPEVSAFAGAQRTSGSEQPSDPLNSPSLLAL
# NTR1 ag: NTR1 (human) agonism. P30989. AID 493036. NTR1-U2OS beta-arrestin-GFP spot imaging, agonist mode. 0.17% of 330,000 active. activation, % at 20 µM;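 active means activation at or above 40% of the spot to cytoplasm intensity ratio, with at least 20 cells analyzed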;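 further: 0% = DMSO without peptide and 100% = 100 nM NTR1 peptide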
# CAL PDZ FP-1: inhibitors of human CAL PDZ peptide binding | inhibition, % at 24.9 µM | Q9HD26 | 0.92% of 300,000 active | AID 602252 | purified CAL PDZ, TMR-peptide fluorescence polarization, 1 h;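 active means mean inhibition of at least 30% with at least half of replicates also reaching 30%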;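 further: 0% = DMSO neutral control and 100% = excess unlabeled competitor peptide PRC23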
# PKA-R1A act: activators of PKA-R1A complex; 0.083% of 340,000 active; PKA-R1A dissociation, Cy5-IP20 fluorescence polarization; scaled: DMSO 0%, 113 µM cGMP 100%; activation, % at 11.4 µM; P00514+P68181;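 active means percent activation above the mean of all tested compounds plus 3 SD, cut at about 19% in these data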;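 further: higher means more PKAc released from R1A so a rise in polarization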
# CAL PDZ FP-2: inhibitors of human CAL PDZ peptide binding; AID 504414; inhibition, % at 20 µM; Q9HD26; 0.02% of 330,000 active; purified CAL PDZ, TMR-peptide fluorescence polarization, 1 h;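 active means highest replicate inhibition of at least 40%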;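 further: plate controls were DMSO neutral control wells for no effect and unlabeled competitor peptide control wells for full effect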
#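 material = purified tagged CAL PDZ domain construct (CerCALP) | compound dosing = 20 µM, one dose | times = 1 h at RT | measured by = fluorescence polarization from S- and P-plane intensities, G-factor corrected | read-out = inhibition from polarization loss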
# * = called active by the depositor; ? = inconclusive; . = no result shown.
SMILES,PKA-R2B act,dFosB act,NTR1 ag,CAL PDZ FP-1,PKA-R1A act,CAL PDZ FP-2
O=C(Cn1nc(C(=O)O)c2ccccc2c1=O)Nc1cccc(Br)c1,-7.2,0.0,2.1,-3.6,0.8,-0.8
CN(Cc1c(F)cccc1Cl)C(=O)C1CC(=O)N(CCc2ccccc2)C1 (centres undefined),-2.4,-5.6,0.7,78.2*,-7.1,5.0
CC(=O)Nc1ccc(NCC(=O)c2ccccc2)cc1,-2.7,-0.5,1.5,49.5*,2.6,-1.0
O=C(OCc1ccccc1)c1cnc(Cl)c(Cl)c1,6.4,-0.8,0.4,3.4,-4.4,-1.1
CC(O)CNCCCOc1cccc(C(F)(F)F)c1 (centres undefined),-7.9,-8.0,0.2,6.0,4.8,-0.2
Cc1csc(Nc2nc(N)c(C(=O)Nc3ccccc3)o2)n1,-16.9,-10.9,0.4,-3.2,-7.8,1.1
COc1ccccc1NC(=O)N1CCN(C(=O)c2ccco2)CC1,-1.2,0.1,2.2,-2.6,0.6,-1.7
COc1ccc(CC(=O)Nc2ccc(C(=O)NCC(C)C)cc2)cc1,2.2,27.7*,-0.2,-3.2,0.0,-0.4
CCNC(=O)/C(C#N)=C/c1c(N2CCN(C)CC2)nc2c(C)cccn2c1=O,-1.6,-14.4,-0.3,42.8*,-0.3,-0.5
Cc1ccc(CCNC(=O)C2CCC(=O)N(Cc3cccc(F)c3)C2)cc1 (centres undefined),15.4,1.6,1.8,59.3*,3.2,-0.3
CC(=O)Nc1ccc(S(=O)(=O)Oc2cccc(/C=C3\SC(N)=NC3=O)c2)cc1,-5.5,32.9*,19.6,-0.7,-14.2,-3.3
COc1ccc(/C=C/C(=O)NC(=S)NNC(=O)c2cnccn2)cc1,-2.7,16.9*,0.2,-2.8,8.4,-0.1
CCCNC(=O)c1cc(-c2ccc(Br)cc2)on1,7.3,-4.6,0.8,32.6*,-2.1,-1.7
COc1ccc(/C=N/NC(=O)CNC(=O)c2ccncc2)cc1OC,0.2,1.7,0.2,54.9*,2.0,-1.2
O=C(NCc1ccc2c(c1)OCO2)c1ccc2c(c1)OCO2,2.9,-13.0,2.6,3.3,-1.0,-2.0
O=C(O)CCN(Cc1ccccc1)S(=O)(=O)c1ccccc1Cl,-8.5,-1.8,.,52.3*,-1.6,-1.7
Cc1cc(CN(C)C(=O)C2CCC(=O)N(CCc3ccccc3)C2)n[nH]1 (centres undefined),7.4,-3.8,0.3,35.3*,2.0,-1.7
O=C(Cc1ccc([N+](=O)[O-])cc1)NCc1ccccn1,11.8,-2.5,0.7,75.8*,-7.2,-0.6
Cn1c(=O)c2ncn(CC(=O)Nc3cccc(-c4nc5ccccc5s4)c3)c2n(C)c1=O,-3.3,78.3*,2.1,-1.8,1.4,-4.4
Cc1ccc2c(c1)N(CC(=O)Nc1ccccc1F)C(=O)CO2,4.2,10.1,-0.3,56.4*,-0.1,-1.2
CCN(CC)CCN=c1c(C)nc(C#N)c(N)n1O,-10.3,.,.,.,6.7,.
O=C(C1=NN[C@@H]2C(=O)N(c3cccc(F)c3)C(=O)[C@H]12)c1cnccn1,.,-7.0,-0.4,.,.,-0.3
Oc1ccc(C[C@H]2CNC(=S)N2CC2CCCN2C[C@H](Cc2ccccc2)N2C[C@H](Cc3ccc(O)cc3)N(CC3CCCCCC3)C2=S)cc1 (some centres undefined),9.4,?,.,-7.5,-8.5,-0.9
Cc1cccc(C(=O)NCc2ccc(S(N)(=O)=O)cc2)c1[N+](=O)[O-],-2.8,-1.9,-1.8,45.8*,0.6,-0.3
O=C(NCC(=O)N1CCN(c2ncccn2)CC1)c1ccccc1OC(F)F,-5.6,-2.4,2.7,15.4,5.3,-0.2
SMILES,PKA-R2B act,dFosB act,NTR1 ag,CAL PDZ FP-1,PKA-R1A act,CAL PDZ FP-2
Cc1ccc(N(CC(=O)Nc2ccc3c(c2)OCCO3)S(=O)(=O)c2c(C)noc2C)cc1,-10.4,-9.5,-0.9,1.4,-13.3,-2.0
COc1cc2c(cc1OC)C(CNC(=O)C=Cc1cc(OC)c(OC)c(OC)c1)C2 (centres undefined),3.4,.,.,.,-3.2,.
COc1cc(Cn2c(=O)c3c(OC)c(C)cnc3n(C)c2=O)cc(OC)c1,-7.3,6.2,3.1,2.5,-9.3,-2.0
O=c1c2cc(Br)ccc2[nH]c(=S)n1Cc1ccccc1,-1.0,2.5,20.2,.,-10.4,-0.9
COC(=O)c1cc2ccccc2c([N+](=O)[O-])c1O,-7.9,8.2,.,107.7*,-10.8,-0.3
COc1cc(Br)c(C(=O)c2nccc3cc(OC)c(OC)cc23)cc1OC,-3.8,-14.2,7.6,-2.5,-8.2,71.1*
N#Cc1c(NCc2ccccc2)ccnc1Cl,-4.0,-1.4,1.4,40.5*,9.6,-1.2
O=C(NCC1CCCN1S(=O)(=O)c1cccs1)c1ccc(F)cc1 (centres undefined),-15.9,-0.4,-0.1,-1.4,-7.2,-2.5
O=C(COc1ccc(S(=O)(=O)Nc2ccc(Cl)cc2)cc1)N1CCOCC1,3.3,-7.8,0.1,99.9*,1.0,-0.9
CCN(CC)CCN(C(=O)c1ccc(C(=O)c2ccccc2)cc1)c1nc2cc3c(cc2s1)OCO3,-6.3,47.7*,2.0,-1.6,-2.8,0.1
Cc1ccnc(-n2c(C)cc(/C=N/NC(=O)COc3cccc4cccnc34)c2C)c1,2.9,-5.5,-0.9,-3.4,-3.0,0.1
CCc1ccc(NC(=S)Nn2cnnc2)cc1,3.6,0.0,-0.3,63.1*,4.1,16.4
Cc1cc(C)nc(NC(=S)Nc2cccc(F)c2)c1,0.4,2.0,-1.1,65.0*,-5.0,0.0
CCOc1ncccc1C(=O)OCC(=O)c1ccc(Br)s1,-8.3,-11.0,0.8,.,-1.6,0.0
O=C(NCC1CCOCC1)C1CCC(=O)N(Cc2cccc(C(F)(F)F)c2)C1 (centres undefined),-0.6,0.0,1.1,32.3*,-3.1,-1.3
Cc1cc(Nc2ccc(Cl)cc2)nc(NCc2ccccc2)n1,-5.7,38.0*,18.5,-2.9,-8.6,-0.5
O=C(NC1CCCCCCC1)c1cc([N+](=O)[O-])ccc1Cl,-13.1,5.0,0.4,-14.8,4.3,.
COc1cc(/C=N/O)ccc1OCc1ccc(Cl)cc1,.,.,2.9,.,.,.
CCc1ccc(NC(=O)CSc2ccc(-c3ccccn3)nn2)cc1,-0.7,0.2,2.3,-2.6,3.0,-2.6
CCCN1CCC(NC(=O)Nc2cc(Cl)ccc2OC)CC1,-4.4,-3.5,-0.6,35.8*,-9.0,-0.5
